What is called inhibition is the drop in the measured response relative to a control, in per cent.

Experiment [1] deals with Cyclin-dependent kinase 16 (Homo sapiens, UniProt Q00536). The experiment can be described thus: Inhibition of PCTAIRE1 in human HeLa cells lysate at 10 uM pre incubated for 15 mins followed by ADP acyl phosphate probe addition and measured after 10 mins by LC-MS/MS analysis relative to control. The following applies: time 25.0 min. It is filed as subcellular.
Experiment [2] concerns the target Serine/threonine-protein kinase PLK1 (Homo sapiens, UniProt P53350). The experiment is described as follows: Inhibition of PLK1 in human HeLa cells lysate at 2 uM pre incubated for 15 mins followed by ADP acyl phosphate probe addition and measured after 10 mins by LC-MS/MS analysis relative to control. It is filed as subcellular. The following applies: time 25.0 min.

Experiment [3] has as its target T1, Interleukin-1 receptor-associated kinase 4 (Homo sapiens) (UniProt Q9NWZ3).
T1 sequence (whole entry): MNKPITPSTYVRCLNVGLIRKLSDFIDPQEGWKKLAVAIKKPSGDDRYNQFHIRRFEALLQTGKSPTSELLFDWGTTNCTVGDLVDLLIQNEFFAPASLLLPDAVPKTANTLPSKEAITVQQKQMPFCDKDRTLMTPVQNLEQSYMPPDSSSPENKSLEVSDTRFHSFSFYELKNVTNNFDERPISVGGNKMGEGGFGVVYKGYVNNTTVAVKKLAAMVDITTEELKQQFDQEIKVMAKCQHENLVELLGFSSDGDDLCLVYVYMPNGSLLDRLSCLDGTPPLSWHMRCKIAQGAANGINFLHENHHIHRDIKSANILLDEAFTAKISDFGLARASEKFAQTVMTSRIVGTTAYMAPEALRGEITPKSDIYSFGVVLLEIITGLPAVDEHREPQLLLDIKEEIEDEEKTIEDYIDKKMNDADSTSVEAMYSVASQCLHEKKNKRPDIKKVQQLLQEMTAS
The experiment can be described thus: Inhibition of IRAK4 in human HeLa cells lysate at 50 uM pre incubated for 15 mins followed by ATP acyl phosphate probe addition and measured after 10 mins by LC-MS/MS analysis relative to control. In kind it is subcellular. The following applies: time 25.0 min.

The target of experiment [4] is T2, Serine/threonine-protein kinase Nek9 (Homo sapiens) (UniProt Q8TD19).
T2 sequence (whole entry): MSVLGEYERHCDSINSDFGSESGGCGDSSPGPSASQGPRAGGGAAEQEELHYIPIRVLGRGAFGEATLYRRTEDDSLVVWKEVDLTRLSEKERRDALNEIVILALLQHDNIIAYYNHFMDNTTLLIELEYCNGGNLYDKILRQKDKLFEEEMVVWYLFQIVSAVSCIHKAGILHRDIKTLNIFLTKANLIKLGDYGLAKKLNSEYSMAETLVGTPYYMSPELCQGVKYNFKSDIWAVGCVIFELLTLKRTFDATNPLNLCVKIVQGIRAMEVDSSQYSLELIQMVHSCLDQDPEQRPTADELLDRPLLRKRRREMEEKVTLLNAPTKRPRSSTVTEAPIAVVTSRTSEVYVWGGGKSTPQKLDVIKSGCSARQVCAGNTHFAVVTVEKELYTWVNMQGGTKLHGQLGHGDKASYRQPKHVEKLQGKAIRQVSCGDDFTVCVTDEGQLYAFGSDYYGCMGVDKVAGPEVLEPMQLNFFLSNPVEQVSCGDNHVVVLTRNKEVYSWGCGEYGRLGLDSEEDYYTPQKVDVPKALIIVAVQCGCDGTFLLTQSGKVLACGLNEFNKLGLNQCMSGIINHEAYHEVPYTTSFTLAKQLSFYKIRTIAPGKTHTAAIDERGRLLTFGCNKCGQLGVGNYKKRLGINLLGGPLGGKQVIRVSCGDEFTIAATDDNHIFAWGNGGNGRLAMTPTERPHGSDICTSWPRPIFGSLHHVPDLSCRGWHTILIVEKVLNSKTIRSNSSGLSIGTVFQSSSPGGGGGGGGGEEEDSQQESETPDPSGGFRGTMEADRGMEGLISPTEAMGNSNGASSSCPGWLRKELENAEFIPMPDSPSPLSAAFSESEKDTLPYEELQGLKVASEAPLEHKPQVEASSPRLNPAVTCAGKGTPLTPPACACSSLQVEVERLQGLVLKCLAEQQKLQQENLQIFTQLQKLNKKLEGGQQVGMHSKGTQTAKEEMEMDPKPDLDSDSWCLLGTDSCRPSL
The experiment can be described thus: Inhibition of NEK9 in human HeLa cells lysate at 50 uM pre incubated for 15 mins followed by ATP acyl phosphate probe addition and measured after 10 mins by LC-MS/MS analysis relative to control. It is filed as subcellular. To be noted: time 25.0 min.

The target of experiment [5] is Tyrosine-protein kinase Lyn (Homo sapiens, UniProt P07948). The experiment is described as follows: Inhibition of LYN in human HeLa cells lysate at 50 uM pre incubated for 15 mins followed by ATP acyl phosphate probe addition and measured after 10 mins by LC-MS/MS analysis relative to control. It is filed as subcellular. The following applies: time 25.0 min.
Chain of Tyrosine-protein kinase Lyn (P07948 2-512 limits assumed): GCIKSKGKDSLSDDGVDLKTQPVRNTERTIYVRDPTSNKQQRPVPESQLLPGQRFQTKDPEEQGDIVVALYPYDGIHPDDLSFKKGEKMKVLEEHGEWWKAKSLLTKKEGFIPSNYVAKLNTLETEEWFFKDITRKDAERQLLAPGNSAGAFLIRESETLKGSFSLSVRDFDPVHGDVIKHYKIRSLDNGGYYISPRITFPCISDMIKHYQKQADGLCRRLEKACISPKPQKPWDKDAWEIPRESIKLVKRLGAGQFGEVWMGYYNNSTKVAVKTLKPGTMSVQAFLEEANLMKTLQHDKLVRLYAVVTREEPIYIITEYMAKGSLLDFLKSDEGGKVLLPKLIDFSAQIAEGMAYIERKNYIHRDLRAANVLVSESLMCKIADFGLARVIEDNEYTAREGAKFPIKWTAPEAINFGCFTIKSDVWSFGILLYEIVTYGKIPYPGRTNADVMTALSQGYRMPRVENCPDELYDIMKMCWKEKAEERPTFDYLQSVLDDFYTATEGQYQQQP
The target in experiment [6] is T3, Serine/threonine-protein kinase A-Raf (Homo sapiens) (UniProt P10398).
T3 sequence (whole entry): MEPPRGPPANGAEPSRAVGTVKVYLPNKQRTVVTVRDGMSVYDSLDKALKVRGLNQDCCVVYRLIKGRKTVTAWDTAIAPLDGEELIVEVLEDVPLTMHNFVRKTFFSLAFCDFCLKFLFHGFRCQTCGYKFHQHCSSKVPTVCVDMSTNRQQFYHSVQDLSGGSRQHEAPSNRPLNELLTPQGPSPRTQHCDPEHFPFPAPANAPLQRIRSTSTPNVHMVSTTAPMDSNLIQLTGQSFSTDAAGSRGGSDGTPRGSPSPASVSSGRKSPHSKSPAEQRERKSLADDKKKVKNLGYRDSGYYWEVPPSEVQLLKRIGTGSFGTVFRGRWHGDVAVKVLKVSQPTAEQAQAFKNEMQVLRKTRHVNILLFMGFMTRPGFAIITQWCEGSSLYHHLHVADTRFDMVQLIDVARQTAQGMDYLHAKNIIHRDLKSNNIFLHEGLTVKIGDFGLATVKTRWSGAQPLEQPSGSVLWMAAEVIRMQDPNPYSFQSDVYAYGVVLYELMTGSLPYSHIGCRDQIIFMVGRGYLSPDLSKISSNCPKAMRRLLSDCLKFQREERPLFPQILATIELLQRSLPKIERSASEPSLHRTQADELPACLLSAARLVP
The experiment can be described thus: Inhibition of ARAF in human HeLa cells lysate at 2 uM pre incubated for 15 mins followed by ATP acyl phosphate probe addition and measured after 10 mins by LC-MS/MS analysis relative to control. In kind it is subcellular. To be noted: time 25.0 min. In short, it runs like this: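 KiNativ-type profiling in HeLa lysate (5 mg/mL total protein). Lysate preincubated 15 min with inhibitor at 50, 10, 2, 0.8 or 0 μM, then ATP or ADP acylphosphate probe added (5 μM final) for 10 min. Reaction stopped with urea and analysed by targeted MS, using up to four fragment ions per kinase peptide-probe conjugate. % inhibition calculated against untreated lysate. Duplicate reactions.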

Experiment [7] concerns HeLa. The experiment can be described thus: Antitumor activity against human HeLa cells xenografted in NOD/SCID mouse assessed as reduction tumor growth at 50 mg/kg, ip administered on day 14 post implantation measured after 28 days. In kind it is functional, organism-based. To be noted: time 14.0 day. The gist of the method: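 HeLa cells (5×10^5, in DMEM) were injected s.c. into the right flank of 6-week-old Nod/Scid mice on day 0. Dosing was 50 mg/kg i.p. twice daily, starting on day 1, 7 or 14 and continuing to day 28; controls received carrier. 6 mice per treated group. Tumors were measured every 2–3 days.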
On the technique in general: Xenograft models place foreign cells or tissue in a host animal.

Activity calls are given as the source filed them. No cut-off for these calls is given here.

Chain of Serine/threonine-protein kinase PLK1 (P53350 whole entry): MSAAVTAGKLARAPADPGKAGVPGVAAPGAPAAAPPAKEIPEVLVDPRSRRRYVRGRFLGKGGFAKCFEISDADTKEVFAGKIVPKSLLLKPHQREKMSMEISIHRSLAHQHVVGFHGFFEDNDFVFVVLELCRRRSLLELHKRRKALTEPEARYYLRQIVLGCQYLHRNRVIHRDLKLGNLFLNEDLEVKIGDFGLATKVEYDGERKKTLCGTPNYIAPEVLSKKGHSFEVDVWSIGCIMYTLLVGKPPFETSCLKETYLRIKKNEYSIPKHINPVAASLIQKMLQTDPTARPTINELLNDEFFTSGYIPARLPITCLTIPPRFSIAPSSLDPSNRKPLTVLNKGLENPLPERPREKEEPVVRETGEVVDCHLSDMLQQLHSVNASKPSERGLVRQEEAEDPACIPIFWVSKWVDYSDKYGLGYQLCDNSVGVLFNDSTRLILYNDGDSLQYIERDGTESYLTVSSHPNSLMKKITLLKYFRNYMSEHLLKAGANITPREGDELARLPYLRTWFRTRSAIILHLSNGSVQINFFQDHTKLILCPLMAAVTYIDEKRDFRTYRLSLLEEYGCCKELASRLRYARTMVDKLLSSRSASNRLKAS
Chain of Cyclin-dependent kinase 16 (Q00536 whole entry): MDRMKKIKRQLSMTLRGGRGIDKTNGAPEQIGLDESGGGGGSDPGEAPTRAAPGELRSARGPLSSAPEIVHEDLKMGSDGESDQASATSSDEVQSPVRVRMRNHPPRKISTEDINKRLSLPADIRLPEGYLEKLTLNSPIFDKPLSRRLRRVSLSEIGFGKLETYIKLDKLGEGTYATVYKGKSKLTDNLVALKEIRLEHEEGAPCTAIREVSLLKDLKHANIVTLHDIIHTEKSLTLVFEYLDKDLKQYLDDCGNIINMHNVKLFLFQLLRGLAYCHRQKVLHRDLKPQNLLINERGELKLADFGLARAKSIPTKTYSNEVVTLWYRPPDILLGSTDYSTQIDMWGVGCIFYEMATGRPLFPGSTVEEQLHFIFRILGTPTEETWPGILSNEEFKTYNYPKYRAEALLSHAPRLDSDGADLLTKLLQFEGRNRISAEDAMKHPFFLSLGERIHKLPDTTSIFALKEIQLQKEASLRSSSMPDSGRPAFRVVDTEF

Take `CCOc1cc(N2CCC(O)CC2)ccc1Nc1ncc2c(n1)N(C)c1ccccc1C(=O)N2C`: the inhibition in experiment [1] was 20.8%; in experiment [2] it was 0%; in experiment [3], 15.6%; in experiment [4], -1.6%; in experiment [5], -5.2%; in experiment [6] it was 3.3%. In addition, the result in experiment [7] was Active.

Values taken from ChEMBL document CHEMBL5661979, “Pharmacological inhibition of BMK1 suppresses tumor growth through promyelocytic leukemia protein” (Cancer Cell, 2010).
